MT1-MMP txn act: activates MT1-MMP transcription; activation factor at 10 µM; 0.16% of 86,000 active; HT1080 MT1-MMP promoter luciferase reporter, luminescence, overnight; stronger effect = higher value;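 active means activation factor of at least 2 for MT1-MMP transcription at 10 µM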
Jurkat viability: reduces viability or proliferation of Jurkat cells | Jurkat E6.1 viability, ATP luminescence, 48 h | inhibition, % at 4 µM | 1.2% of 56,000 active | AID 463;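 active means inhibition above the mean inhibition of all tested compounds plus 3 SD, cut at about 28% in these data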
RORA act: activators of human nuclear receptor RORA | P35398 | CHO-K1 Gal4-RORA LBD luciferase reporter, luminescence; percent increase over mock-subtracted basal signal | activation, % at 10 µM | 1.5% of 65,000 active | AID 560;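 active means activation above the mean of all tested compounds plus 3 SD, cut at about 49% in these data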;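 further: 0% = DMSO-treated RORA cells and 100% = added signal equal to DMSO minus mock-transfected cells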
Target sequence (P35398 whole entry, looked up, the tested form may be a part): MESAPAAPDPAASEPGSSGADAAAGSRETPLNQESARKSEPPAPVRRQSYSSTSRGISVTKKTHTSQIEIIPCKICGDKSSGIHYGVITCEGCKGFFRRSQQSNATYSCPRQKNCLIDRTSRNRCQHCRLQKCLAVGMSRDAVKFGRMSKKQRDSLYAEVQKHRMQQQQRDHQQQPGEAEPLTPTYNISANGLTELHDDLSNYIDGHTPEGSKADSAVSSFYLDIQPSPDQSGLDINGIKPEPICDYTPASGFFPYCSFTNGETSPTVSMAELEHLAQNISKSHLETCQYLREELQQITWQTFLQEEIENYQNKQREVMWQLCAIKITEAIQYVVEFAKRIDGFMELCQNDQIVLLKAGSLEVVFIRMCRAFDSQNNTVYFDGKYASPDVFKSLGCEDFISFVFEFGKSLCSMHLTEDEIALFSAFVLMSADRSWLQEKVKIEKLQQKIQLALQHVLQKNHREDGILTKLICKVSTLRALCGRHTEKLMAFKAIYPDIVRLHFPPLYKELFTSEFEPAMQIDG
HEK293 NFkB inh: inhibitors of the PMA/ionomycin-induced NF-kB reporter in HEK293 cells | HEK-293 NF-kB luciferase reporter, luminescence | inhibition, % at 3 µM | 0.21% of 62,000 active | AID 465;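 active means inhibition above the mean of all tested compounds plus 3 SD, cut at about 40% in these data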;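 further: 0% = stimulated DMSO wells and 100% = 10 µM reference inhibitor 5653914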
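Timing: 1 h pretreatment, 16 h stimulation, 37 °C; system: HEK-293 cells with stable firefly luciferase reporter driven by four HIV NF-kB elements; doses: 3 µM once, 0.30% DMSO; measured by: luciferase luminescence; control set: DMSO and 10 µM reference inhibitor; repeats: single test; reagent: PMA plus ionomycin mix as NF-kB-activating stimulus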
SF-1 act: activators of human nuclear receptor SF-1 | AID 522 | activation, % at 10 µM | Q13285 | CHO-K1 Gal4-SF-1 LBD luciferase reporter; % increase over DMSO SF-1-specific signal | 1.9% of 65,000 active;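 active means activation above the mean activation of all tested compounds plus 3 SD, cut at about 50% in these data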
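material = CHO-K1 cells with Gal4–hSF-1 LBD chimera plus Gal4-driven luciferase | compound = 10 µM single point, 1% DMSO | incubation = 20 h compound exposure at 37 °C after 1 h cell settling | measured by = SteadyLite luciferase luminescence | evaluation = percent activation relative to DMSO median and mock-transfected background | control set = DMSO negative control and −SF1 background wells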
* marks the source's active call; other numbers are inactive results; . = no result shown. The list is not random: actives were taken first. Their share in the collection is about 2.9%.

SMILES	MT1-MMP txn act	Jurkat viability	RORA act	HEK293 NFkB inh	SF-1 act
CC(=O)Oc1ccc2cc(-c3nc4ccccc4n3C)c(=O)oc2c1	1.5	-1	76*	-10	65*
CCC1CCCCN1c1nc2c(c(=O)n(C)c(=O)n2C)n1CCSc1nc2ccccc2o1 (centres undefined)	1.1	2	-24	10	-2
CCOC(=O)C1CCN(CC(=O)Nc2c(C(=O)OC)[nH]c3ccc(Cl)cc23)CC1	1	44*	28	16	-13
COc1cccc(/C=N/n2c(SC)nnc2-c2ccccc2)c1O	1	68*	5	7	27
CCOc1ccc(NC(=O)c2ccccc2O)cc1	0.9	7	-8	-22	-6
CCN(CC)CCn1c2ccccc2c2cnc(N)c(C#N)c21	0.6	.	.	.	.
CC(=O)Nc1ccc(S(=O)(=O)n2cnc3cc(C)c(C)cc32)cc1	1.1	28*	7	-5	3
O=C(NCCn1ccc2ccccc21)c1ccc(S(=O)(=O)N2CCCCC2)cc1	1.1	-4	-2	8	3
COc1ccc(-n2c(C)nc3c(cnn3-c3ccc(C)c(C)c3)c2=O)cc1	1.1	7	65*	10	40
CC1(C)Cc2c(sc3nc(-c4cc5ccccc5o4)n(N)c(=O)c23)CO1	1.2	1	59*	-20	35
Cc1cccc(-n2nnc(C(=O)Nc3ccc(F)cc3)c2N)c1	1.6	1	82*	-16	100*
COc1cc(C2=NOC(C(=O)NCc3ccc(F)cc3)C2)cc(OC)c1OC (centres undefined)	0.6	96*	-18	30	-8
CCOC(=O)c1[nH]c(C)c(C(=O)Nc2ccc(C)cc2C)c1C	0.7	93*	34	24	43
CC(C)CC1NC(=O)N(CC(=O)c2ccc3c(c2)OCCO3)C1=O (centres undefined)	1.2	.	57*	-18	84*
CSCc1nnc(NC(=O)c2ccc(S(=O)(=O)N(CC(C)C)CC(C)C)cc2)o1	1.1	88*	-15	20	-48
CCc1cc2c(=O)n(Cc3ccco3)c(SCC(=O)N3CCCc4ccccc43)nc2s1	1.1	2	-21	9	-12
CCn1nccc1C(=O)Nc1cc(Cl)ccc1Cl	1	5	-5	21	3
COc1ccc(NC(=O)CN(c2cc(C)cc(C)c2)S(=O)(=O)c2c(C)noc2C)cc1	1.1	-5	33	4	-17
CC1=NC(=O)C(N=Nc2cccc3ccccc23)N1c1ccccc1 (centres undefined)	1.3	.	.	.	.
COC(=O)Nc1ccc(OCc2ccccc2)cc1	1.2	9	32	-14	72*
COC(=O)c1cc(-c2ccccc2)n(CCNC(=O)CCCCCN2C(=O)NC(c3ccc(-c4ccccc4)cc3)C(C(=O)OCc3ccccc3)=C2C)c1C (centres undefined)	1.2	.	.	.	.
COc1ccc2oc(=O)c(C(C)=O)cc2c1	1.1	.	.	.	.
CCOc1ccccc1NC1c2ccccc2C(=O)N1c1ccc(C)cn1 (centres undefined)	1.1	-1	63*	6	13
CCOc1ccccc1NC(=O)c1cccc(NC(=O)c2ccco2)c1	0.5	81*	35	42*	-1
O=C(CCC(=O)c1cccs1)Nc1ccc(F)c(F)c1F	1.1	.	.	.	.
SMILES	MT1-MMP txn act	Jurkat viability	RORA act	HEK293 NFkB inh	SF-1 act
CCOc1ccc(-c2nc(-c3ccncc3)no2)cc1OCC	1	0	2	-12	10
CCc1nc2oc3cc(OC)ccc3c(=O)c2c(=O)n1-c1ccccc1	1.2	-4	24	0	8
CC(=O)c1c(C)[nH]c(C(=O)OCCCCN2C(=O)c3ccccc3C2=O)c1C	1	67*	-78	31	-84
c1ccc(-c2noc(-c3ccc4ccccc4c3)n2)nc1	0.1	13	-92	75*	-91
CC1=C(C(=O)OCC(Br)(Br)Br)C(c2ccccc2)NC(=O)N1CCCC(=O)O (centres undefined)	1.3	.	.	.	.
CCn1c(C)nc2cc(-c3nc4n(n3)Cc3ccccc3-4)ccc21	0	62*	-96	93*	-96
O=C(Nc1nnc(C2CC2)s1)C1Cc2ccccc2CN1S(=O)(=O)c1ccccc1F (centres undefined)	1.4	.	.	.	.
O=C(CSc1nc2ncc(Br)cc2[nH]1)Nc1ccc2c(c1)OCO2	1.1	-4	0	4	19
CCCCc1cc(O)c(CCCC)c(O)c1	1.2	2	50*	-5	35
COCCn1c(SCC(=O)NCc2ccc3c(c2)OCO3)nnc1-c1c[nH]c2ccccc12	1.1	-3	2	6	-8
O=C(OCC1COc2ccccc2O1)c1c(F)cccc1F (centres undefined)	1.6	.	2	8	2
O=C(Nc1nc(-c2cccs2)cs1)c1ccc(Cl)s1	1.4	18	68*	-1	34
Cc1ccc(Cl)cc1N1CCN(C(=O)C2CCN(c3nnc(-n4cccc4)s3)CC2)CC1	0.9	41*	-4	9	-8
CCOC(=O)CC(N)c1ccc2c(c1)OCO2 (centres undefined)	1.2	0	-10	16	8
Cc1ccccc1NC(=O)c1cnc2ccccn2c1=O	.	-2	-54	-22	-16
Cc1ccc(S(=O)(=O)NCCCOC(=O)Nc2ccncc2)cc1	1.2	0	13	0	15
CCOC(=O)C1=C(C)N(CCCC(=O)O)C(=O)NC1c1ccccc1OS(=O)(=O)c1ccccc1[N+](=O)[O-] (centres undefined)	1.1	.	.	.	.
CC(C)n1cc(/C=C(\C#N)S(=O)(=O)c2ccccc2)c2ccccc21	1	-3	4	-4	-4
C=CCSc1n[nH]c(-c2ccc(OC)cc2)n1	1.4	0	63*	-21	68*
CCC(NC(=O)NCc1cccnc1)(C(F)(F)F)C(F)(F)F	1.3	8	-13	6	28
COc1cc(NC(=O)c2cccc3c2C(=O)N(Cc2cccnc2)C3)cc(OC)c1OC	0.9	-6	-7	58*	12
CCOC(=O)c1oc2ccccc2c1N	1.6	.	.	.	.
CCOc1ccc(OCc2cccc(C(=O)N3CCCC3)c2)cc1	0.5	-1	-2	-3	-14
Cc1ccc(-c2cc3nc(C)cc(NCc4ccco4)n3n2)cc1	1.5	2	59*	-23	51*
CNC(=O)c1c(NC(=O)c2nc3ccccc3s2)sc2c1CCC2	1.9	1	96*	-48	72*
SMILES	MT1-MMP txn act	Jurkat viability	RORA act	HEK293 NFkB inh	SF-1 act
O=C(CCc1ccccc1)Nc1nnc(-c2cccs2)o1	1.1	12	15	2	6
COc1ccc(NC(=O)C2CCCN2S(=O)(=O)c2cccc3cccnc23)c(OC)c1 (centres undefined)	.	-16	-3	4	-12
CCOC(=O)c1cc(NC(=O)c2ccoc2C)cc(C(=O)OCC)c1	1.1	-4	-2	2	8
COc1cc(NC2c3ccccc3C(=O)N2c2ccc(C)cn2)cc(OC)c1OC (centres undefined)	1.3	-4	20	-6	43
COc1cc(OC)cc(C(=O)Nc2ccc(-n3cnnn3)c(C)c2)c1	1.6	2	50*	0	54*
c1ccc(-c2noc(-c3ccc4c(c3)OCO4)n2)nc1	0	41*	-78	41*	-75
O=C(OCc1nc2ccccc2c(=O)[nH]1)c1cccs1	1.4	-6	-2	10	2

Screens (PubChem)
